Experimental data taken from ChEMBL document CHEMBL2040794, “Synthesis and structure-activity analysis of new phosphonium salts with potent activity against African trypanosomes” (J Med Chem, 2012).

What was measured:
[1] = system: Trypanosoma brucei rhodesiense; assay: Antitrypanosomal activity against Trypanosoma brucei rhodesiense STIB900 infected in rat L6 cells after 72 hrs by alamar blue assay; format: functional, organism-based
L6 = assay: Cytotoxicity against rat L6 cells after 72 hrs by alamar blue assay; format: cell-based
[2] = Selectivity index, ratio of EC50 for rat L6 cells to EC50 for Trypanosoma brucei rhodesiense STIB900; format: toxicity, cell-based; details: for selectivity ratio: L6 cells, read-out: Ratio EC50; for Ratio EC50: l6
Outline: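 Ratio of EC₅₀ in L6 cells to EC₅₀ against T. b. rhodesiense STIB900, both from Alamar blue assays.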

[3] = system: Trypanosoma brucei brucei; assay: Antitrypanosomal activity against wild type Trypanosoma brucei brucei Lister 427 after 3 days by alamar blue assay; format: functional, organism-based
Outline: (§1)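 Bloodstream-form T. b. brucei (wild-type s427; TbAT1-KO, made from s427 by TbAT1 deletion; B48, selected from TbAT1-KO in vitro on pentamidine, lacking functional HAPT1). Cells were exposed to compound for 48 h, then resazurin (Alamar blue) was added for a further 24 h. A single fluorescence reading gave EC50.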

[4] = system: Trypanosoma brucei brucei; assay: Antitrypanosomal activity against diminazene aceturate-resistant TbAT1 gene-deficient Trypanosoma brucei brucei AT1-KO after 3 days by alamar blue assay; format: functional, organism-based; outline: as §1
[5] = system: Trypanosoma brucei brucei; assay: Resistance factor, ratio of EC50 for diminazene aceturate-resistant TbAT1 gene-deficient Trypanosoma brucei brucei AT1-KO to EC50 for wild type Trypanosoma brucei brucei Lister 427; format: functional
Outline: (§2)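 Resistance factor is the EC50 in the resistant line (TbAT1-KO or B48) divided by the EC50 in wild-type s427. […] Resistant and wild-type EC50s were compared by Student t-test.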

[6] = system: Trypanosoma brucei brucei; assay: Antitrypanosomal activity against diminazene-, pentamidine-, and melaminophenyl arsenical-resistant HAPT1-deficient Trypanosoma brucei brucei B48 after 3 days by alamar blue assay; format: functional, organism-based; outline: as §1
[7] = system: Trypanosoma brucei brucei; assay: Resistance factor, ratio of EC50 for diminazene-, pentamidine-, and melaminophenyl arsenical-resistant HAPT1-deficient Trypanosoma brucei brucei B48 to EC50 for wild type Trypanosoma brucei brucei Lister 427; format: functional; outline: as §2
[8] = Cytotoxicity against human HEK cells after 3 days by alamar blue assay; format: cell-based, HEK293
Outline: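 Human embryonic kidney cells tested by resazurin (Alamar blue) assay: 48 h with compound, then 24 h more after dye addition, single reading; EC₅₀ derived.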

[9] = Selectivity index, ratio of EC50 for human HEK cells to EC50 for wild type Trypanosoma brucei brucei Lister 427; format: toxicity, cell-based, HEK293; details: for selectivity ratio: HEK cells, read-out: Ratio EC50; for Ratio EC50: hek293
Outline: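 Ratio of EC₅₀ in HEK cells to EC₅₀ in wild-type T. b. brucei s427, both from resazurin assays.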

[10] = Trypanosoma brucei, STIB900, 72 h
[11] = Trypanosoma brucei, Lister 427, 72 h
[12] = Trypanosoma brucei, AT1-KO, 72 h

Structure (SMILES)	EC50 [1, 10] [nM]	EC50 (L6; Rattus norvegicus, L6, 72 h) [nM]	selectivity ratio [2]	EC50 [3, 11] [nM]	EC50 [4, 12] [nM]	Ratio EC50 [5]	EC50 ([6]; Trypanosoma brucei, B48, 72 h) [nM]	Ratio EC50 [7]	EC50 ([8]; Homo sapiens, HEK293, 72 h) [nM]	selectivity ratio [9]	EC50 [3] [nM]	EC50 ([8]; hek293) [nM]	Ratio EC50 [9]	EC50 [1] [nM]	EC50 (L6; l6) [nM]	Ratio EC50 [2]	EC50 [4] [nM]	EC50 [6] [nM]
[Br-].[Br-].c1ccc2c([P+](Cc3ccc(Cc4ccc(C[P+](c5cccc6ccccc56)(c5cccc6ccccc56)c5cccc6ccccc56)cc4)cc3)(c3cccc4ccccc34)c3cccc4ccccc34)cccc2c1	299	3430	12	140	170	1.3	140	1	163000	1210	–	–	–	–	–	–	–	–
CC(C)[P+](Cc1ccc(Oc2ccc(C[P+](c3ccccc3)(c3ccccc3)C(C)C)cc2)cc1)(c1ccccc1)c1ccccc1.[Br-].[Br-]	585	5000	8.6	330	330	1	330	1	> 300000	> 900	–	–	–	–	–	–	–	–
CC(C)C[P+](Cc1ccc(Cc2ccc(C[P+](CC(C)C)(CC(C)C)CC(C)C)cc2)cc1)(CC(C)C)CC(C)C.[Br-].[Br-]	326	45900	141	700	880	1.3	880	1.3	> 300000	> 429	–	–	–	–	–	–	–	–
[Br-].[Br-].c1ccc2c([P+](Cc3ccc(Oc4ccc(C[P+](c5cccc6ccccc56)(c5cccc6ccccc56)c5cccc6ccccc56)cc4)cc3)(c3cccc4ccccc34)c3cccc4ccccc34)cccc2c1	384	3450	9	160	140	0.9	128	0.8	114000	722	–	–	–	–	–	–	–	–
Cc1ccc([P+](Cc2ccc(CCCc3ccc(C[P+](c4ccc(C)cc4)(c4ccc(C)cc4)c4ccc(C)cc4)cc3)cc2)(c2ccc(C)cc2)c2ccc(C)cc2)cc1.[Br-].[Br-]	81	1800	22	–	49	1.7	53	1.8	–	–	29	25800	897	–	–	–	–	–
Cc1ccc([P+](Cc2ccc(C(=O)c3ccccc3)cc2)(c2ccc(C)cc2)c2ccc(C)cc2)cc1.[Br-]	81	1350	16.7	64	12	0.2	11	0.2	32500	505	–	–	–	–	–	–	–	–
Cc1ccc([P+](Cc2ccc(C(=O)c3ccc(C[P+](c4ccc(C)cc4)(c4ccc(C)cc4)c4ccc(C)cc4)cc3)cc2)(c2ccc(C)cc2)c2ccc(C)cc2)cc1.[Br-].[Br-]	–	–	–	110	–	1.6	90	0.8	–	–	–	141000	1266	220	10800	49	18	–
Cc1ccc([P+](Cc2ccc(CCCc3ccc(C[P+](c4ccc(C)cc4)(c4ccc(C)cc4)c4ccc(C)cc4)cc3)cc2)(c2ccc(C)cc2)c2ccc(C)cc2)cc1.[Cl-].[Cl-]	–	–	–	–	–	0.7	–	0.6	–	–	100	12700	127	63	1720	27.3	66	62
Cc1ccc([P+](Cc2ccc(CCc3ccc(C[P+](c4ccc(C)cc4)(c4ccc(C)cc4)c4ccc(C)cc4)cc3)cc2)(c2ccc(C)cc2)c2ccc(C)cc2)cc1.[Cl-].[Cl-]	–	–	–	–	–	0.5	–	0.8	–	–	58	23300	404	50	1690	33.8	30	45
Cc1ccc(C[P+](c2ccccc2)(c2ccccc2)c2ccccc2)cc1.[Cl-]	216	10400	48	23	24	1	23	1	> 300000	> 12500	–	–	–	–	–	–	–	–
